According to ChEMBL document CHEMBL1123667, “Molecular modification of anticholinergics as probes for muscarinic receptors. 1. Amino esters of alpha-substituted phenylacetic acid and related analogues” (J Med Chem, 1987):

Columns and labels:
[1] = molecular target: Muscarinic acetylcholine receptor; experiment: pA2 value represents the affinity for the Muscarinic acetylcholine receptor and was calculated according to the Ariens and Van Rossum; format: protein assay
In short: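 Terminal ileum from male Sprague-Dawley rats (250–300 g) killed by cervical dislocation, in a 10-mL bath of Tyrode solution at 35 °C gassed with 95% O2/5% CO2, equilibrated ≥30 min. Cumulative ACh 0.05–1.0 μg/mL at 3-min intervals gives the control curve. After washout and 30 min, compound is added; 10 min later ACh 1–300 μg/mL is given cumulatively. Contraction is read in mm. pA2 = pAx + log(x − 1), with x the ACh EC50 ratio, by linear regression over two or more experiments at four or more dose levels.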

Cavia porcellus [2] = species on record: Cavia porcellus; experiment: Potency (isolated guinea pig ileum) relative to adiphenine was determined.; format: functional
Rattus norvegicus = species on record: Rattus norvegicus; experiment: Potency (isolated rat ileum) relative to adiphenine was determined.; format: functional
Cavia porcellus [3] = species on record: Cavia porcellus; experiment: Antispasmodic activity against isolated guinea pig ileum with metacholine as a spasmogen according to the method of Magnus.; format: functional; details: read-out: ID50 (the source's name)
In short: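 Guinea pig ileum segment in a 25-mL organ bath of Tyrode solution at 37 °C, gassed with 5% CO2–95% O2, equilibrated about 30 min. Repeated standard methacholine chloride challenges (4 × 10^-6 M) confirm a consistent response. Percent inhibition of contraction is measured and ID50 is taken by linear regression.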

[4] = molecular target: Muscarinic acetylcholine receptor; experiment: Affinity for the Muscarinic acetylcholine receptor; format: protein assay, Rattus norvegicus

pA2 [1]	IC50 (Cavia porcellus [3]) [nM]	IC50 (Cavia porcellus [3]; Cavia porcellus, Ileum) [nM]	pA2 [4]	SMILES	Relative potency (Cavia porcellus [2])	Relative potency (Rattus norvegicus)
–	1100	–	–	CCN(CC)CCOC(=O)C(CCCCO)c1ccccc1.Cl (racemic)	0.67	–
–	–	740	7.45	CCN(CC)CCOC(=O)C(c1ccccc1)c1ccccc1.Cl [ADIPHENINE HYDROCHLORIDE]	1	1
–	–	1200	–	CCCC(C(=O)OCCN(CC)CC)(c1ccccc1)c1ccccc1.Cl [PROADIFEN HYDROCHLORIDE]	0.62	–
–	–	–	6.38	CCN(CC)CCO[C@H]1CCCC[C@@H]1c1ccccc1.Cl (relative stereo)	–	0.09
–	–	1300	–	CCN(CC)CCOC(=O)C(c1ccccc1)(c1ccccc1)C(C)C.Cl	0.57	–
–	–	–	6.42	CCN(CC)CCOC(=O)C(COS(=O)(=O)c1ccc(C)cc1)c1ccccc1.Cl (single isomer, unassigned; (-))	–	0.09

Second part, the molecule before the results:

SMILES	pA2 [1]	IC50 (Cavia porcellus [3]) [nM]	IC50 (Cavia porcellus [3]; Cavia porcellus, Ileum) [nM]	pA2 [4]	Relative potency (Cavia porcellus [2])	Relative potency (Rattus norvegicus)
CCN(CC)CCOC(=O)C(CO)c1ccccc1.Cl (racemic)	7.13	70	–	–	10.57	0.48
CCCCC(C(=O)OCCN(CC)CC)(c1ccccc1)c1ccccc1.Cl	–	–	2600	–	0.28	–
CCN(CC)CCOC(=O)C(C)(c1ccccc1)c1ccccc1.Cl	–	–	53	8.4	14	9
CCN(CC)CCOC(=O)C(CO)c1ccccc1.Cl (single isomer, unassigned; (-))	–	31	–	7.4	23.87	0.91
CCN(CC)CCOC(=O)C(COS(=O)(=O)c1ccc(C)cc1)c1ccccc1.Cl (single isomer, unassigned; (+))	–	–	–	6.67	–	0.17
C=C(C(=O)OCCN(CC)CC)c1ccccc1.Cl	–	–	–	5.86	–	0.03
CCN(CC)CCOC(=O)C(CO)c1ccccc1.Cl (single isomer, unassigned; (+))	–	210	–	–	3.52	–
CCN(CC)CCOC(=O)C(CCCCO)c1ccccc1.Cl (single isomer, unassigned; (+))	–	–	1000	–	0.74	–
CCN(CC)CCOC(=O)C(CC)(c1ccccc1)c1ccccc1.Cl	–	–	330	6.63	2.24	0.15
CCN(CC)CCO[C@@H]1CCCC[C@@H]1c1ccccc1.Cl (relative stereo)	–	–	–	7.13	–	0.47
CCN(CC)CCOC(=O)C(CC(C)C)(c1ccccc1)c1ccccc1.Cl	–	–	1200	–	0.62	–
